Measured values published in ChEMBL document CHEMBL1795311, “Synthesis, antiproliferative activity, and mechanism of action of a series of 2-{[(2E)-3-phenylprop-2-enoyl]amino}benzamides” (Eur J Med Chem, 2011).

Key:
MDA-MB-231 = assay: Growth inhibition of human MDA-MB-231 cells after 48 hrs by SRB assay; format: functional; settings: MDA-MB-231, 48 h
In short: (§1)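 NCI DTP panel cells grown in RPMI 1640 with 5% FBS and 2 mM L-glutamine, preincubated 24 h, then given five concentrations (10-fold or ½-log dilutions from DMSO stock) for 48 h at 37 °C. Cells fixed with TCA, stained with SRB, absorbance read at 515 nm, with time-zero plates as reference.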

UO-31 = assay: Growth inhibition of human UO31 cells after 48 hrs by SRB assay; format: functional; settings: UO-31, 48 h
In short: (§2)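 Run by the NCI Developmental Therapeutics Program: cells in RPMI 1640 with 5% FBS and 2 mM L-glutamine, plated at 5000–40,000 cells/well and grown 24 h before dosing. Drug (DMSO stock) given at five concentrations for 48 h at 37 °C, 5% CO2. Adherent cells fixed with cold TCA, stained with 0.4% SRB and read at 515 nm. GI50, TGI and LC50 taken from the time-zero, control and treated absorbances.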

KM12 = assay: Growth inhibition of human KM12 cells after 48 hrs by SRB assay; format: functional; settings: KM12, 48 h; in short: as §1
OVCAR-3 = assay: Growth inhibition of human OVCAR3 cells after 48 hrs by SRB assay; format: functional; settings: OVCAR-3, 48 h; in short: as §1
U-251 = assay: Growth inhibition of human U251 cells after 48 hrs by SRB assay; format: functional; settings: U-251, 48 h; in short: as §2
HCT-116 = assay: Growth inhibition of human HCT116 cells after 48 hrs by SRB assay; format: functional; settings: HCT-116, 48 h; in short: as §1
UACC-62 = assay: Growth inhibition of human UACC62 cells after 48 hrs by SRB assay; format: functional; settings: UACC-62, 48 h; in short: as §2
NCI-H460 = assay: Growth inhibition of human NCI-H460 cells after 48 hrs by SRB assay; format: functional; settings: NCI-H460, 48 h; in short: as §1
HOP-92 = assay: Growth inhibition of human HOP92 cells after 48 hrs by SRB assay; format: functional; settings: HOP-92, 48 h; in short: as §1
MCF7 = assay: Growth inhibition of human MCF7 cells after 48 hrs by SRB assay; format: functional; settings: MCF7, 48 h; in short: as §1
SN12C = assay: Growth inhibition of human SN12C cells after 48 hrs by SRB assay; format: functional; in short: as §2
OVCAR-4 = assay: Growth inhibition of human OVCAR4 cells after 48 hrs by SRB assay; format: functional; settings: OVCAR-4, 48 h; in short: as §1
SNB-75 = assay: Growth inhibition of human SNB75 cells after 48 hrs by SRB assay; format: functional; settings: SNB-75, 48 h; in short: as §2
COLO 205 = assay: Growth inhibition of human COLO205 cells after 48 hrs by SRB assay; format: functional; settings: COLO 205, 48 h; in short: as §1
RXF 393 = assay: Growth inhibition of human RXF393 cells after 48 hrs by SRB assay; format: functional; settings: RXF 393, 48 h; in short: as §1
SNB-19 = assay: Growth inhibition of human SNB19 cells after 48 hrs by SRB assay; format: functional; settings: SNB-19, 48 h; in short: as §2
K562 [1] = assay: Growth inhibition of human K562 cells after 48 hrs by SRB assay; format: functional; settings: K562, 48 h; in short: as §1
UACC-257 = assay: Growth inhibition of human UACC257 cells after 48 hrs by SRB assay; format: functional; settings: UACC-257, 48 h; in short: as §2
CAKI-1 = assay: Growth inhibition of human Caki1 cells after 48 hrs by SRB assay; format: functional; settings: CAKI-1, 48 h; in short: as §1
SK-MEL-2 = assay: Growth inhibition of human SK-MEL-2 cells after 48 hrs by SRB assay; format: functional; settings: SK-MEL-2, 48 h; in short: as §2
OVCAR-5 = assay: Growth inhibition of human OVCAR5 cells after 48 hrs by SRB assay; format: functional; settings: OVCAR-5, 48 h; in short: as §1
A498 = assay: Growth inhibition of human A498 cells after 48 hrs by SRB assay; format: functional; settings: A498, 48 h; in short: as §1
ACHN = assay: Growth inhibition of human ACHN cells after 48 hrs by SRB assay; format: functional; in short: as §1
SW-620 = assay: Growth inhibition of human SW620 cells after 48 hrs by SRB assay; format: functional; settings: SW-620, 48 h; in short: as §2
HCC 2998 = assay: Growth inhibition of human HCC2998 cells after 48 hrs by SRB assay; format: functional; settings: HCC 2998, 48 h; in short: as §1
LOX IMVI = assay: Growth inhibition of human LOXIMVI cells after 48 hrs by SRB assay; format: functional; in short: as §1
DU-145 = assay: Growth inhibition of human DU145 cells after 48 hrs by SRB assay; format: functional; settings: DU-145, 48 h; in short: as §1
K562 [2] = assay: Growth inhibition of human K562 cells after 48 hrs by trypan blue assay; format: functional, cell-based; settings: K562, 48 h

## NC(=O)c1cc(I)ccc1NC(=O)/C=C/c1ccccc1Cl
MDA-MB-231
  GI50: 1410 nM
UO-31
  GI50: 1630 nM
KM12
  GI50: 533 nM
OVCAR-3
  GI50: 294 nM
U-251
  GI50: 663 nM
HCT-116
  GI50: 509 nM
UACC-62
  GI50: 388 nM
NCI-H460
  GI50: 479 nM
HOP-92
  GI50: 13200 nM
MCF7
  GI50: 401 nM
SN12C
  GI50: 1550 nM
OVCAR-4
  GI50: 2370 nM
SNB-75
  GI50: 1220 nM
COLO 205
  GI50: 797 nM
RXF 393
  GI50: 425 nM
SNB-19
  GI50: 1410 nM
K562 [1]
  GI50: 370 nM
UACC-257
  GI50: 38700 nM
CAKI-1
  GI50: 637 nM
SK-MEL-2
  GI50: 678 nM
OVCAR-5
  GI50: 4020 nM
A498
  GI50: 880 nM
ACHN
  GI50: 9860 nM
SW-620
  GI50: 605 nM
HCC 2998
  GI50: 984 nM
LOX IMVI
  GI50: 4210 nM
DU-145
  GI50: 1280 nM
K562 [2]
  IC50: 1200 nM
